A short description of series [1]: AUC (0 to 8 hrs) in Sprague-Dawley rat plasma at 5 mg/kg, po by UHPLC-MS analysis. The series is classed as ADME, organism-based. The arrangement: time < 8 hr, dose 5 mg/kg, route oral. In outline: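 Male Sprague Dawley rats (8 weeks old at delivery), single oral dose of 5 mg/kg, formulation at pH 3. Three rats per time point (30 min, 2, 4, 8 h) under isoflurane; heart-puncture blood into lithium-heparin, then brain collected. Plasma and tissue stored at −80 °C. Samples precipitated with acetonitrile containing diazepam internal standard, then LC–MS.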

A short description of series [2]: Stability in CD-1 mouse hepatocytes assessed as parent compound remaining at 5 uM after 3 hrs by LC-MS analysis. In kind it is ADME, cell-based, Hepatocyte. As to conditions: read-out: Stability. Summed up: (§1)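 Cryopreserved hepatocytes in suspension (200 000 cells/well) in Williams medium E with 2 mM L-glutamine and 25 mM HEPES. Test item at a final 5 μM (0.5% DMSO). Sampled at 0, 15, 60, 90 and 180 min. Precipitated with ACN, then LC–MS. Controls: 7-ethoxycoumarin and hepatocyte-free medium; n = 2.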

Series [3] is described as follows: Stability in Beagle dog hepatocytes assessed as parent compound remaining at 5 uM after 3 hrs by LC-MS analysis. In kind it is ADME, cell-based, Canis lupus familiaris, Hepatocyte. Particulars: read-out: Stability. Summed up:
as §1

Series [4] is described as follows: Stability in human hepatocytes assessed as parent compound remaining at 5 uM after 3 hrs by LC-MS analysis. In kind it is ADME, cell-based, Hepatocyte. Particulars: read-out: Stability. Summed up:
as §1

The target of series [5] is T1, CYP1A2 (Homo sapiens, UniProt P05177).
T1 sequence (P05177 whole entry): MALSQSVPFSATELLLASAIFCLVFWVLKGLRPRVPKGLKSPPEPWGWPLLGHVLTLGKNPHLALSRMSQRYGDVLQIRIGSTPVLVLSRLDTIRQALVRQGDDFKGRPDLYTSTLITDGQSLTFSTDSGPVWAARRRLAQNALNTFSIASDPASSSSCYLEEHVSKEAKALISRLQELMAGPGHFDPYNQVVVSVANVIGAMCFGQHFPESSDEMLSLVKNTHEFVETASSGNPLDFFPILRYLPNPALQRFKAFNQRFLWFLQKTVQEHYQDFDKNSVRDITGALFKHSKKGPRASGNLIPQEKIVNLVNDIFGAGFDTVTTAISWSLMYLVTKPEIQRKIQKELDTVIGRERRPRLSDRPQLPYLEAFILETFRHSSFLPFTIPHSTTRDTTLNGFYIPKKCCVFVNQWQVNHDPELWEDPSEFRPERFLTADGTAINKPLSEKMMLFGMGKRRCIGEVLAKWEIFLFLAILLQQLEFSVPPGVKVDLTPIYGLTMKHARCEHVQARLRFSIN
Put plainly: Drug metabolism assessed as recombinant human CYP1A2-mediated compound hydrolysis by measuring parent compound remaining incubated for 60 mins by LC-HRMS analysis. In kind it is ADME. As to conditions: read-out: Stability. Summed up:
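Human recombinant CYP1A1 or CYP1A2 Supersomes (25 pmol/mL) incubated with compound at 1 μM (0.25% DMSO) plus NADP+-regenerating cofactors at 37 °C for 60 min. Reaction stopped with ACN containing internal standard. Parent and metabolites expressed as percentage of total peak areas.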

Series [6] in a line: Stability in Sprague-Dawley rat hepatocytes assessed as parent compound remaining at 5 uM after 3 hrs by LC-MS analysis. The series is classed as ADME, cell-based, Hepatocyte. As to conditions: read-out: Stability. Summed up: as §1

By AUC(0-t) is commonly meant the area under the concentration-time curve up to a stated or last time point. Low values mean low exposure, high ones high exposure. In series [1], `C[C@@H]1COCCN1c1nc(-c2cnc(N)cn2)nc2c1C[C@@H]1COCCN21` had an AUC(0-t) at 8 h of 5.73 µg·h/mL.
Turning to `C[C@@H]1COCCN1c1nc(-c2cnc(N)nc2)nc2c1C[C@@H]1COCCN21`, the remaining at 3 h, 5 µM in series [2] turned out to be 81.2%; in series [3], 93%; in series [4] it was 93.2%; in series [6], 93.6%. In addition, the remaining at 1 h in series [5] turned out to be 99.7%.

For the origin of these results see ChEMBL document CHEMBL4321805, “A Conformational Restriction Strategy for the Identification of a Highly Selective Pyrimido-pyrrolo-oxazine mTOR Inhibitor” (J Med Chem, 2019).
